PMC12037726 (Nature Communications, 2025)

Tests used:
[1] = tested on: HeLa cells; assay: Cytotoxicity, CellTiter96 AQueous; type: cell-based, human; settings: 1 h; MPN 10 and 100 µM, NM102 10 and 300 µM, NM102 nanoformulation 1.29 and 5.16 mM
Summary of the method: (§1)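 Cells grown in DMEM with 10% heat-inactivated FBS, 1 U/mL penicillin and 1 µg/mL streptomycin (37 °C, 5% CO2). At 70% confluency, trypsinised and seeded at 4 × 10^4 cells/well, then incubated overnight. Switched to antibiotic-free DMEM 2 h before assay. Exposed 1 h in HBSS with 10% DMSO or empty-nanoformulation controls. MTS reagent added for 1 h, A490 read. Reagent and compound backgrounds subtracted; normalised to untreated cells.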

[2] = tested on: P. aeruginosa CIP27853; assay: Mouse lung infection, CFU in lung at 24 h; type: in vivo; settings: MPN at 10 mg/ml, i.p.
[3] = tested on: K. pneumoniae ALE; assay: Mouse lung infection, CFU in lung at 24 h; type: in vivo; settings: MPN 10 mg/kg i.p.
Summary of the method: (§2)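 Nine-week-old female C57BL/6J mice were anaesthetized with ketamine (79 mg/kg) and xylazine (9 mg/kg) i.p. Infected intranasally with 1 × 10^7 CFU in 20 µL PBS from late-exponential cultures. MPN was given at 10 mg/kg i.p. At 24 h mice were killed and the left lung homogenized in PBS. Lung CFU were counted by serial dilution on LB agar and expressed as log CFU per gram.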

[4] = tested on: K. pneumoniae ATCC 700603 wt; assay: Mouse lung infection, CFU in lung at 24 h; type: in vivo; settings: MPN 10 mg/kg i.p.
Summary of the method: as §2

[5] = tested on: K. pneumoniae ∆mfd; assay: Mouse lung infection, CFU in lung at 24 h, ∆mfd mutant; type: in vivo; settings: NF-NM102 6 mg/kg or MPN 10 mg/kg i.p.
[6] = tested on: Vero cells; assay: Cytotoxicity, CellTiter96 AQueous; type: cell-based, monkey; settings: 1 h; MPN 10 and 100 µM, NM102 10 and 300 µM, NM102 nanoformulation 1.29 and 5.16 mM
Summary of the method: as §1

[7] = target: T1, Mfd (Escherichia coli, UniProt P30958); assay: Isothermal titration calorimetry; type: binding, E. coli; settings: ITC, 25 °C; no inhibitor
T1 sequence (P30958 1-1148): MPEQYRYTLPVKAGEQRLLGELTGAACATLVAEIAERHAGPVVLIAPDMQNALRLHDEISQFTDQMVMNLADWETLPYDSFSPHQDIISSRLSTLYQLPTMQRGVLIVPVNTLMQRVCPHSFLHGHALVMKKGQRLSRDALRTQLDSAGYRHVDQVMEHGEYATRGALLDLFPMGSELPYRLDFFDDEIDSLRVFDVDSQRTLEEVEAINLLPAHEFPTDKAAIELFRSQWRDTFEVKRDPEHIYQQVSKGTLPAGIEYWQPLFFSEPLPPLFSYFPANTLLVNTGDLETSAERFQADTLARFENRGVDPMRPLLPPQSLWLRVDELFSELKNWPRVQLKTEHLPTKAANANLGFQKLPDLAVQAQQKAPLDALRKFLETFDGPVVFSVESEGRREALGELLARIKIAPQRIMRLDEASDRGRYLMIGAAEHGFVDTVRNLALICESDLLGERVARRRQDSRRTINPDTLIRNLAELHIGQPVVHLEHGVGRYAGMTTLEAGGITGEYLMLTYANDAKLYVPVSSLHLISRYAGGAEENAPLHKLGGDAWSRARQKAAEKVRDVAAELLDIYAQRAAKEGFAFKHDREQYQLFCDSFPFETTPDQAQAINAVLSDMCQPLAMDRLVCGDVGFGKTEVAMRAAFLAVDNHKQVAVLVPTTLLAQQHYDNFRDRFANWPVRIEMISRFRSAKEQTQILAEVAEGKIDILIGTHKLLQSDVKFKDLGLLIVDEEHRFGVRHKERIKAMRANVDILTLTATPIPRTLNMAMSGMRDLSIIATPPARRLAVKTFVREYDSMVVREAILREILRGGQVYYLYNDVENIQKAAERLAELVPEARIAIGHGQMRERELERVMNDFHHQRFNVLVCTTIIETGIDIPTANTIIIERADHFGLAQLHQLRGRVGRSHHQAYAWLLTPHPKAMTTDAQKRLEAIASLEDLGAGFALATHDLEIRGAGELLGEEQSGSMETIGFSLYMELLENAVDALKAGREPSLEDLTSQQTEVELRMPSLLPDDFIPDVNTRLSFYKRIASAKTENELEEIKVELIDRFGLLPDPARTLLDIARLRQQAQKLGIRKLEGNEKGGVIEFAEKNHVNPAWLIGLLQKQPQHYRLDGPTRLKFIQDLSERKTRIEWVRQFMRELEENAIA
Summary of the method: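 Full-length E. coli Mfd (20 µM) in 0.1 M Tris, 0.2 M NaCl, 4% DMSO, pH 8 at 25 °C. Titrated with 20 injections of 2.5 µL of 200 µM test compound at 300 s intervals. For the competition run, Mfd was preincubated with test compound, then ATP (200 µM) binding was measured. A = Ka/Kapp. Performed in triplicate.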

Structure (SMILES)	cytotoxicity [1]	decrease of bacterial load [2] [times]	effect on bacterial load in the lung [3]	reduction of the bacterial load [4] [%]	effect on bacterial burden of the ∆mfd mutant [5]	cytotoxicity [6]	Kd [7] [µM]
C[C@@H](O)[C@H]1C(=O)N2C(C(=O)O)=C(S[C@@H]3CN[C@H](C(=O)N(C)C)C3)[C@H](C)[C@H]12 [MPN, meropenem]	no toxicity	26	no significant effect	93	inhibited	induced cytotoxicity	–
Nc1ncnc2c1ncn2[C@@H]1O[C@H](COP(=O)(O)OP(=O)(O)OP(=O)(O)O)[C@@H](O)[C@H]1O [ATP]	–	–	–	–	–	–	145 ± 9
